pIC50: −log10 of the molar value.
Experiments:
Jurkat = experiment: The compound was tested in vitro for inhibition of IL-2 release stimulated with PMA/ionomycin by Jurkat cells.; assay type: functional, cell-based; conditions: Homo sapiens
Summary of the method: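 Jurkat cells at 2 × 10⁵/mL in RPMI-10 (10% heat-inactivated calf serum) with serial compound dilutions, stimulated with PMA 1000 ng/mL plus ionomycin 125 ng/mL, incubated overnight. IL-2 in supernatants quantified by ELISA.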

Mus musculus = species on record: Mus musculus; experiment: The compound was tested in vitro for inhibition of proliferation in BDF1 mouse spleen cells stimulated with concanavalin A (ConA).; assay type: functional
Summary of the method: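 BDF1 mouse spleen cells, 5 × 10⁶/mL in RPMI-10, given compound dilutions and Con A 5 μg/mL. Cultured 72 h at 37 °C, 5% CO₂, with [³H]thymidine 0.5 μCi over the last 16 h. Incorporated radioactivity counted by scintillation. Quadruplicate means used; viability checked by trypan blue. IC50 derived.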

| Structure (SMILES) | pIC50 (Jurkat) | pIC50 (Mus musculus) |
| --- | --- | --- |
| C/C=C/C[C@@H](C)[C@@H](O)[C@H]1C(=O)N[C@@H](CC)C(=O)N(C)CC(=O)N(C)[C@@H](CC(C)C)C(=O)N[C@@H](C(C)C)C(=O)N(C)C(CC(C)C)C(=O)N[C@@H](C)C(=O)N[C@H](C)C(=O)N(C)C(CC(C)C)C(=O)N(C)[C@@H](CC(C)C)C(=O)N(C)C(C(C)C)C(=O)N1C (single isomer, unassigned) [CYCLOSPORINE] | 7.92 | – |
| C/C=C/CC(C)[C@@H](O)[C@H]1C(=O)N[C@@H](CC)C(=O)N(C)CC(=O)N(C)[C@@H](CC(C)C)C(=O)N[C@@H](C(C)C)C(=O)N(C)[C@@H](CC(C)C)C(=O)N[C@@H](Cc2ccccc2)C(=O)N[C@H](CO)C(=O)N(C)[C@@H](CC(C)C)C(=O)N(C)[C@@H](CC(C)C)C(=O)N(C)[C@@H](C(C)C)C(=O)N1C (some centres not stated) | 7.68 | 6.98 |
| C/C=C/CC(C)[C@@H](O)[C@H]1C(=O)N[C@@H](CC)C(=O)N(C)CC(=O)N(C)[C@@H](CC(C)C)C(=O)N[C@@H](C(C)C)C(=O)N(C)[C@@H](CC(C)C)C(=O)N[C@@H](Cc2ccccc2)C(=O)N[C@H](C)C(=O)N(C)[C@@H](CC(C)C)C(=O)N(C)[C@@H](CC(C)C)C(=O)N(C)[C@@H](C(C)C)C(=O)N1C (some centres not stated) | 6.97 | 6.61 |
| C/C=C/CC(C)C(O)[C@H]1C(=O)N[C@@H](CC)C(=O)N(C)[C@H](C)C(=O)N(C)[C@@H](CC(C)C)C(=O)N[C@@H](C(C)C)C(=O)N(C)[C@@H](CC(C)C)C(=O)N[C@@H](Cc2ccccc2)C(=O)N[C@H](C)C(=O)N(C)[C@@H](CC(C)C)C(=O)N(C)[C@@H](CC(C)C)C(=O)N(C)[C@@H](C(C)C)C(=O)N1C (some centres not stated) | 7.21 | 6.85 |
